# Most compounds without a hit are left out; they make up all but 1.3% or so of the library.
# Keap1-Nrf2 PPI – disrupts human Keap1 binding to Nrf2 peptide. Q14145. Keap1 Kelch-Nrf2 peptide fluorescence polarization, 1536-well. inhibition, % at 9.4 µM. actives 0.15% (n = 340,000). AID 504523; in the data active = inhibition above about 12%;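 note: human Keap1 Kelch domain with fluorescein labeled Nrf2 9mer peptide probe; 0% = neutral control wells and 100% = peptide positive control; higher means more block of Keap1 binding to Nrf2 peptide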
# EBV gp42 inh – EBV gp42 inhibition; Fluorescence polarization binding assay, mP read-out; Q1HVG2; actives 0.42% (n = 220,000); AID 1085; inhibition, % (tested at 21.74 µM); in the data active = inhibition above about 50%
# Target sequence (Q1HVG2 whole entry, looked up): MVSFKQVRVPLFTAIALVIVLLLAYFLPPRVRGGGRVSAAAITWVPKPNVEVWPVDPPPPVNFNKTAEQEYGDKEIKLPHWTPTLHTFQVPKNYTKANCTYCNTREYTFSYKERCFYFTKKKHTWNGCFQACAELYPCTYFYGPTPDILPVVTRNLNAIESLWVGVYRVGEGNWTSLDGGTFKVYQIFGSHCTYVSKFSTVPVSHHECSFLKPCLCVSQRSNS
# C-LANA FP – inhibitors of KSHV LANA C-terminal domain DNA binding; MBP-C-LANA/FAM-LBS DNA binding, fluorescence polarization; AID 504423; inhibition, % at 9 µM; actives 0.078% (n = 340,000);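 active = highest replicate inhibition at or above 60% at 9 µM, even if other replicates fall short; inactive = all replicates below 60% inhibition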;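 note: 0% = neutral control wells and 100% = 4 µM acridine orange control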
# MEX-5 binding – C. elegans MEX-5 TCR-2 RNA binding activity; MEX-5/FITC-TCR2 RNA binding, fluorescence polarization; stronger effect = lower value; activity score (negative = inhibition of binding), % at 10 µM; actives 0.38% (n = 300,000);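 active = inhibition past about -25% in most replicates, and total fluorescence under double the plate's negative control median, limit read from the data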;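 note: 0% = DMSO and -100% = 5 µM competing unlabeled TCR2 RNA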
# Target sequence (Q9XUB2 whole entry, looked up): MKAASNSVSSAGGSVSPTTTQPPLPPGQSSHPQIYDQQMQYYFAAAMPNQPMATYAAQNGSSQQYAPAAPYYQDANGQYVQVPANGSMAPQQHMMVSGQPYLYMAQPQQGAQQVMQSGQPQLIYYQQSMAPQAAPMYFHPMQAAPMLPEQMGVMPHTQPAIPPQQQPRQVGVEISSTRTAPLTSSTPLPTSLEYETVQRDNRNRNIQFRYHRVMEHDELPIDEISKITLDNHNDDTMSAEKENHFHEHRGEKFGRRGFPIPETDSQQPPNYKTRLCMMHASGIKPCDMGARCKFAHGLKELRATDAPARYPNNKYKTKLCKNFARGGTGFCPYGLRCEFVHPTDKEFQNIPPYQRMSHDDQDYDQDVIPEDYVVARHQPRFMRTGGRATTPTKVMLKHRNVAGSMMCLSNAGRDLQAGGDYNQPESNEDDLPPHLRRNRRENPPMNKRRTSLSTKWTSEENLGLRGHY
# GRK2 aptamer HTS – inhibitors of human GRK2 displacing RNA aptamer | bead flow cytometry, FAM-aptamer displacement from GRK2 | inhibition of aptamer binding, % at 10 µM | actives 0.59% (n = 330,000) | AID 488847;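 active = inhibition of aptamer binding above 40%, roughly 3 SD of noise, on plates passing a quality check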;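 note: median bead fluorescence of bound FAM aptamer so fluorescent compounds give negative values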
# T cell HTS – modulates CD8 T cell binding to vesicles. 2C CD8+ T cell-vesicle binding, flow cytometry; stronger effect = lower value. AID 2052. response (vesicle binding), % at 7 µM. actives 0.068% (n = 330,000);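 active = response, share of CD8 T cells binding vesicles, and their 90th percentile fluorescence all below set limits, cut at about 80% in these data, passing the limit was not always enough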;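 note: values below 100% mean blocked vesicle binding to the CD8+ T cells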
#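 Material: 2C TCR transgenic mouse naive CD8+ T cells, MACS-purified. Also added: QL9-charged Drosophila Ld/ICAM-1/B7-1 vesicles. Timing: binding 1.5 h at 37 °C. Measured by: high-throughput flow cytometry with anti-B7-1 and anti-CD8 staining. Read-out: percent CD8+ FL2 mean versus row control. Controls: Unloaded micro-vesicles (low), QL9 vesicles with 0.7% DMSO (high).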
# GRK2 CP1 – confirmation of human GRK2 inhibitors displacing RNA aptamer | shares compounds with GRK2 aptamer HTS | bead-bound GRK2, FAM-aptamer displacement, flow cytometry | aptamer displacement, % at 10 µM | actives 4% (n = 2,000) | AID 504451;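 active = aptamer displacement above 40%, near three times the noise of non-fluorescent compounds, on plates passing quality checks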;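 note: negative values mostly reflect intrinsic compound fluorescence rather than true enhancement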
# FAM quench CP1 – aptamer fluorescence quenching in GRK2 counter-screen; shares compounds with GRK2 aptamer HTS; Carboxyfluorescein RNA aptamer on beads, flow cytometry quenching; stronger effect = lower value; fluorescence response (% of DMSO), % at 10 µM; 2,000 tested, under 10 active; AID 504580;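 active = compounds that quench the bead-bound fluorescent RNA probe, cutting fluorescence to under half of the solvent control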;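 note: counterscreen run without GRK2 so only probe quenching by compound is measured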
# GRK2 confirm 2 – human GRK2 inhibition confirmation, cherry pick 2 | shares compounds with GRK2 aptamer HTS | bead-bound GRK2, FAM-aptamer displacement, flow cytometry | inhibition of aptamer binding, % at 10 µM | 360 tested, under 10 active;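 active = inhibition of aptamer binding above 40%, about triple the noise seen with nonglowing compounds, on plates passing quality control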;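 note: negative values mostly come from compounds that fluoresce themselves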
# FAM quench SP – aptamer fluorescence quenching in GRK2 counter-screen; shares compounds with GRK2 aptamer HTS; carboxyfluorescein RNA aptamer beads, flow cytometry quenching; stronger effect = lower value; fluorescence response vs DMSO, % at 10 µM; 360 tested, under 10 active;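 active = response vs DMSO under 50%, meaning signal dropped by over half, treated as fluorescence quencher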;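 note: labelled aptamer on streptavidin beads without GRK2 as a quench counter-screen; 100% = bead fluorescence of DMSO wells and lower means quenching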
# An asterisk follows results filed as active; i = inactive; / = no result given.
SMILES,Keap1-Nrf2 PPI,EBV gp42 inh,C-LANA FP,MEX-5 binding,GRK2 aptamer HTS,T cell HTS,GRK2 CP1,FAM quench CP1,others
CCOC(=O)c1c(NC(=O)CSc2nc3ccccc3c(=O)n2-c2ccc(F)cc2)sc(C(C)=O)c1C,-5,-47,0,2,73*,236,-3,103,
N#Cc1ccc(CO/N=C/c2ccccc2)cc1,1,-8,-1,1,0,144,/,/,
CCOC(=O)c1cc2c(C)n(-c3ccc(OCC)cc3)c(C)c2cc(C(=O)OCC)c1=O,-6,-5,0,0,2,726,/,/,
Cc1ccc2[nH]c3c(NCCCN4CCCC4=O)ncnc3c2c1,6,-1,0,-3,2,270,/,/,
CCc1c(C)nc2ncnn2c1N1CCCC(C(=O)NCc2cccs2)C1 (stereo unspecified),2,6,-2,-1,51*,163,0,99,
O=C(NCc1ccc(F)cc1)c1c2c(nc3ccccc13)CCC2,-3,10,3,-3,2,342,/,/,GRK2 confirm 2=-16;FAM quench SP=100
Fc1ccc(CSc2ccc(-c3ccc4c(c3)OCO4)nn2)cc1,-3,-6,1,-2,49*,228,/,/,GRK2 confirm 2=13;FAM quench SP=99
O=c1cc[nH]c2ccc(OC(F)(F)F)cc12,-1,-7,0,0,86*,284,-1,100,
Cc1ccc(CNC(=O)Cc2ccc(-c3ccccc3)cc2)cc1,2,-21,3,3,0,155,/,/,
COc1ccc(-c2cc(C(=O)N(C)Cc3cccc(OC)c3OC)c3ccccc3n2)cc1OC,-6,/,-3,1,0,399,/,/,
c1ccc(COc2ccc(OCCN3CCCC3)cc2)cc1,-6,0,-3,0,0,332,/,/,
CC(C)=CCC12Oc3cc(O)ccc3C1(O)Oc1cc3c(c(O)c1C2=O)C=CC(C)(C)O3 (stereo unspecified),/,/,/,-1,2,182,/,/,
Cc1[nH]nc2c1/C(=N\O)CCC2,-3,3,0,3,40,205,-3,102,
CC(C)c1nnc(NC(=O)c2cccs2)s1,0,3,-1,1,44*,409,-3,98,
O=C(NCc1ccccc1)c1cccc(NC(=O)c2ccco2)c1,-2,-15,1,-5,2,325,2,93,
CCc1ccc(NC(=O)CCS(=O)(=O)c2ccc3c(c2)CCN3C(C)=O)cc1,-5,/,-1,-1,0,262,/,/,
CCCCNC(=O)CNC(=O)c1nn(-c2ccc(OC)cc2OC)c(=O)c2ccccc12,2,/,0,0,8,282,0,94,
Cc1ccc(SCc2cc(=O)[nH]c(N3CCN(C)CC3)n2)cc1,2,-14,0,-1,0,428,/,/,
COC(=O)c1cc(-c2cccc([N+](=O)[O-])c2)c2c(=O)n(C)c(=O)n(C)c2n1,2,/,1,-1,79*,84,-1,104,
CCOc1ccc(CNC(=S)N/N=C/c2cccnc2)cc1,0,-12,-1,0,0,157,/,/,
COc1cc(NC(=O)COc2ccccc2C)ccc1NC(=O)c1ccco1,-1,/,2,-1,51*,247,/,/,GRK2 confirm 2=-4;FAM quench SP=101
COc1ccc(NC(=S)NCc2ccc3c(c2)cc(C)n3C)cc1,-4,-4,4,2,1,385,/,/,
c1ccc(CCc2ccncc2)cc1,-2,/,0,3,66*,330,2,95,
C(=N\n1cnnc1)/c1ccc2c(c1)OCCO2,-1,-7,-1,0,0,502,/,/,
Cc1[nH]nc2c1C(c1cccc(OC(=O)N3CCOCC3)c1)C(C#N)=C(N)O2 (stereo unspecified),4,10,-2,-5,0,330,/,/,
SMILES,Keap1-Nrf2 PPI,EBV gp42 inh,C-LANA FP,MEX-5 binding,GRK2 aptamer HTS,T cell HTS,GRK2 CP1,FAM quench CP1,others
Cc1cc(=O)n2[nH]c(C)c(-c3ccccc3)c2n1,-3,-6,1,2,0,508,/,/,
CCOc1nc(Nc2ccccc2)nc(OCC)n1,0,/,-1,-2,1,305,/,/,
CCC(COC(C)=O)Nc1nc2c([nH]1)c(=O)n(C)c(=O)n2C (stereo unspecified),-5,-19,0,-3,3,892,/,/,
Cc1[nH][nH]c(=O)c1C(c1ccc(-c2cccc(C(=O)O)c2)o1)c1c(C)[nH][nH]c1=O,-2,-16,27,-52*,42*,565,/,/,GRK2 confirm 2=10;FAM quench SP=98
CC(C)(C)c1cc[n+](-c2[nH]c(=O)sc2/C=N/NC(=O)c2ccccc2[O-])cc1,2,/,19,-18,0,206,/,/,
CCN(CC(=O)NCc1ccc(F)cc1)C(=O)C(C)Oc1cccc(Cl)c1 (stereo unspecified),-5,/,0,/,79*,416,-1,101,
COc1ccc(C(=O)c2cc([N+](=O)[O-])ccc2N2CCN(C)CC2)cc1,-3,-31,0,3,0,416,/,/,
Cc1ccc(-c2csc3ncn(CC#N)c(=O)c23)cc1C,-7,/,1,-1,86*,206,-1,93,
Cc1nc(SCC(=O)c2ccc(Cl)cc2)c([N+](=O)[O-])[nH]1,-1,-20,1,0,1,343,/,/,
Cn1cnc(Sc2ncnc3nc[nH]c23)c1[N+](=O)[O-],-4,-10,0,10,96*,238,-1,94,
O=C(NC(Cc1ccc2c(c1)OCO2)C(=O)N1CCCC1C(=O)O)c1ccccc1 (stereo unspecified),-3,-12,3,2,3,228,/,/,
COc1ccc(OC)c(/C=N/NC(=O)c2ccncc2)c1,-1,/,0,-2,57*,138,-1,99,
O=c1cccc2c1c1cc[nH]c3ccc(=O)n2c31,-3,/,-2,2,4,696,/,/,
CCCCNC(=O)COC(=O)c1ccc(N(C)C)cc1,-3,2,-1,2,1,304,/,/,
CC(C)CNC(=O)COC(=O)c1c2c(nc3ccccc13)/C(=C\c1cccs1)CC2,-8,/,-2,/,/,/,/,/,

# High-throughput results from PubChem BioAssay.
